In ChEMBL document CHEMBL1121573, “2-(Aminomethyl)phenols, a new class of saluretic agents. 1. Effects of nuclear substitution” (J Med Chem, 1980):

Columns and labels:
[1] = system: Canis familiaris; test: Oral diuretic activity was evaluated by measuring K+ excretion in dog at 5.4 mg/kg after ip administration ( 0-6 hr); assay type: ADME, organism-based, Canis lupus familiaris, Urine; parameters: dose 5.4 mg/kg, route intraperitoneal; conditions: in vivo
Outline: (§1)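 Spontaneous urine was pooled with bladder urine collected by catheterization at 6 h. Volume was measured and Na+, K+ and Cl− were determined by standard methods. Values are geometric means.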

[2] = system: Rattus norvegicus; test: Compound administered orally at a dose of 1 mg/kg was evaluated for salidiuretic activity measured as sodium ion excretion in Rat; conditions: in vivo, po
[3] = system: Canis familiaris; test: Oral diuretic activity was evaluated by measuring Cl- excretion in dog at 0.6 mg/kg after […] ( 0-6 hr); assay type: ADME, organism-based, Canis lupus familiaris, Urine; parameters: dose 0.6 mg/kg, route intraperitoneal; conditions: in vivo
[4] = system: Canis familiaris; test: Oral diuretic activity was evaluated by measuring K+ excretion in dog at 0.6 mg/kg after […] ( 0-6 hr); assay type: ADME, organism-based, Canis lupus familiaris, Urine; parameters: dose 0.6 mg/kg, route intraperitoneal; conditions: in vivo
[5] = system: Rattus norvegicus; test: Oral diuretic activity was evaluated by measuring K+ excretion in Rat at 27 mg/kg after po administration ( 0-5 hr); conditions: in vivo
[6] = Evaluated for salidiuretic activity measured as sodium ion excretion in Rat, administered orally at a dose of 16.5 mg/kg; assay type: organism-based; parameters: dose 16.5 mg/kg; conditions: Urine
Outline: (§2)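 Female Charles-River rats (150–170 g), overnight on sugar diet with water ad libitum. Compound dissolved in DMF, diluted with water containing Tween 80 (final 4% DMF), given po in 5.0 mL; concurrent vehicle placebo. Three rats per metabolism cage; 0–5 h urine analysed for Na+, K+, Cl-. Values: mequiv × 100 per cage, geometric means of three cages per dose; scored 0–6 by Na+.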

[7] = system: Rattus norvegicus; test: Evaluated for salidiuretic activity measured as sodium ion excretion in Rat, administered orally at a dose of 50 mg/kg; assay type: functional, Urine; parameters: unit not given beside the values; conditions: route oral; outline: as §2
[8] = system: Rattus norvegicus; test: Oral diuretic activity was evaluated by measuring K+ excretion in Rat at 81 mg/kg […] ( 0-5 hr); assay type: ADME, organism-based, Urine; parameters: dose 81 mg/kg
Outline: (§3)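 Female Charles-River rats (150–170 g) were kept overnight on a sugar diet with water ad libitum. Test substance was dissolved in DMF and diluted with water containing Tween 80 to a final 4% DMF vehicle, then given po in 5.0 mL. Rats were housed three per metabolism cage, and 0–5 h urine was assayed for Na⁺, K⁺ and Cl⁻ alongside concurrent placebo groups. Values are mequiv × 100 per cage, geometric means of three cages per dose.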

[9] = system: Canis familiaris; test: Oral diuretic activity was evaluated by measuring Na+ excretion in dog at 0.6 mg/kg after ip administration ( 0-6 hr); assay type: ADME, organism-based, Canis lupus familiaris, Urine; parameters: dose 0.6 mg/kg, route intraperitoneal; conditions: in vivo; outline: as §1
[10] = system: Rattus norvegicus; test: Oral diuretic activity was evaluated by measuring Na+ excretion in Rat at 9 mg/kg […] ( 0-5 hr); assay type: ADME, organism-based, Urine; parameters: dose 9 mg/kg; conditions: in vivo, ip
Outline: (§4)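 Female Charles-River rats (150–170 g) were kept overnight on a sugar diet with water ad libitum. Compound was dissolved in DMF, then diluted with water containing Tween 80 (3 drops/100 mL) to a final 4% DMF, and given po in 5.0 mL. Rats were housed three per metabolism cage. Urine from 0–5 h was analysed for Na+, K+ and Cl−, with concurrent placebo controls. Values are mequiv × 100 per cage, geometric mean of three cages per dose.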

[11] = system: Canis familiaris; test: Oral diuretic activity was evaluated by measuring Na+ excretion in dog at 1.8 mg/kg after […] ( 0-6 hr); assay type: ADME, organism-based, Canis lupus familiaris, Urine; parameters: dose 1.8 mg/kg; conditions: in vivo
Outline: (§5)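 Dogs; spontaneous urine was pooled with bladder urine drained by catheter at the end of 6 h. Urine volume was measured, and aliquots were assayed for Na+, K+ and Cl− by standard methods. Values are geometric means, expressed as mequiv over 0–6 h.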

[12] = system: Rattus norvegicus; test: Oral diuretic activity was evaluated by measuring Na+ excretion in Rat at 3 mg/kg […] ( 0-5 hr); assay type: ADME, organism-based, Urine; parameters: dose 3 mg/kg; conditions: in vivo, ip; outline: as §4
[13] = system: Rattus norvegicus; test: Oral diuretic activity was evaluated by measuring K+ excretion in Rat at 9 mg/kg […] ( 0-5 hr); assay type: ADME, organism-based, Urine; parameters: dose 9 mg/kg; outline: as §3
[14] = system: Canis familiaris; test: Oral diuretic activity was evaluated by measuring Cl- excretion in dog at 1.8 mg/kg after […] ( 0-6 hr); assay type: ADME, organism-based, Canis lupus familiaris, Urine; parameters: dose 1.8 mg/kg, route intraperitoneal; conditions: in vivo
[15] = system: Rattus norvegicus; test: Oral diuretic activity was evaluated by measuring Cl- excretion in Rat at 27 mg/kg after […] ( 0-5 hr); assay type: ADME, organism-based, Urine; parameters: dose 27 mg/kg, route intraperitoneal; conditions: in vivo
[16] = system: Rattus norvegicus; test: Oral diuretic activity was evaluated by measuring Na+ excretion in Rat at 27 mg/kg […] ( 0-5 hr); assay type: ADME, organism-based, Urine; parameters: dose 27 mg/kg; outline: as §4
[17] = system: Canis familiaris; test: Oral diuretic activity was evaluated by measuring Cl- excretion in dog at 5.4 mg/kg after […] ( 0-6 hr); assay type: ADME, organism-based, Canis lupus familiaris, Urine; parameters: dose 5.4 mg/kg, route intraperitoneal; conditions: in vivo
[18] = system: Rattus norvegicus; test: Oral diuretic activity was evaluated by measuring Cl- excretion in Rat at 9 mg/kg […] ( 0-5 hr); assay type: ADME, organism-based, Urine; parameters: dose 9 mg/kg; conditions: in vivo; outline: as §3
[19] = Compound administered orally at a dose of 5 mg/kg was evaluated for salidiuretic activity measured as sodium ion excretion in Rat; assay type: organism-based; parameters: dose 5 mg/kg; conditions: Urine; outline: as §2
[20] = system: Canis familiaris; test: Oral diuretic activity was evaluated by measuring Na+ excretion in dog at 5.4 mg/kg after ip administration ( 0-6 hr); assay type: ADME, organism-based, Canis lupus familiaris, Urine; parameters: dose 5.4 mg/kg, route intraperitoneal; conditions: in vivo
Outline: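 Urine collected over 0–6 h: spontaneous voids were pooled with bladder urine taken by catheterization at 6 h. Urine volume was measured, and aliquots were analysed for Na+, K+ and Cl− by standard methods. Electrolyte excretion is reported as geometric means.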

[21] = system: Canis familiaris; test: Oral diuretic activity was evaluated by measuring K+ excretion in dog at 16.2 mg/kg after ip administration ( 0-6 hr); assay type: ADME, organism-based, Canis lupus familiaris, Urine; parameters: dose 16.2 mg/kg, route intraperitoneal; conditions: in vivo; outline: as §1
[22] = system: Rattus norvegicus; test: Oral diuretic activity was evaluated by measuring K+ excretion in Rat at 3 mg/kg after […] ( 0-5 hr); assay type: ADME, organism-based, Urine; parameters: dose 3 mg/kg; outline: as §3
[23] = system: Rattus norvegicus; test: Oral diuretic activity was evaluated by measuring Na+ excretion in Rat at 81 mg/kg […] ( 0-5 hr); assay type: ADME, organism-based, Urine; parameters: dose 81 mg/kg; outline: as §4
[24] = system: Rattus norvegicus; test: Maximum fall in mean arterial blood pressure was measured in SH rats when compound was administered at 20 mg/kg perorally; assay type: functional; conditions: route oral
[25] = system: Rattus norvegicus; test: Oral diuretic activity was evaluated by measuring Cl- excretion in Rat at 81 mg/kg after po administration ( 0-5 hr); conditions: in vivo
[26] = system: Canis familiaris; test: Oral diuretic activity was evaluated by measuring K+ excretion in dog at 1.8 mg/kg after ip administration ( 0-6 hr); assay type: ADME, organism-based, Canis lupus familiaris, Urine; parameters: dose 1.8 mg/kg, route intraperitoneal; conditions: in vivo; outline: as §1
[27] = system: Canis familiaris; test: Oral diuretic activity was evaluated by measuring Na+ excretion in dog at 16.2 mg/kg after […] ( 0-6 hr); assay type: ADME, organism-based, Canis lupus familiaris, Urine; parameters: dose 16.2 mg/kg; conditions: in vivo; outline: as §5
[28] = system: Canis familiaris; test: Oral diuretic activity was evaluated by measuring Cl- excretion in dog at 16.2 mg/kg after […] ( 0-6 hr); assay type: ADME, organism-based, Canis lupus familiaris, Urine; parameters: dose 16.2 mg/kg, route intraperitoneal; conditions: in vivo
[29] = system: Rattus norvegicus; test: Oral diuretic activity was evaluated by measuring Cl- excretion in Rat at 3 mg/kg after […] ( 0-5 hr); assay type: ADME, organism-based, Urine; parameters: dose 3 mg/kg, route intraperitoneal; conditions: in vivo

Diuretic activity [1]: 5.9
Diuretic activity [2]: 0.7
Diuretic activity [3]: 9.91
Diuretic activity [4]: 2.01
Diuretic activity [5]: 0.55
Diuretic activity [8]: 0.44
Diuretic activity [9]: 8.12
Diuretic activity [10]: 2.02
Diuretic activity [11]: 19.43
Diuretic activity [12]: 1.14
Diuretic activity [13]: 0.56
Diuretic activity [14]: 22.93
Diuretic activity [15]: 3.14
Diuretic activity [16]: 2.17
Diuretic activity [17]: 37.15
Diuretic activity [18]: 2.84
Diuretic activity [20]: 33.15
Diuretic activity [21]: 6.25
Diuretic activity [22]: 0.44
Diuretic activity [23]: 2.29
Diuretic activity [25]: 3.2
Diuretic activity [26]: 3.62
Diuretic activity [27]: 33.33
Diuretic activity [28]: 38.78
Diuretic activity [29]: 1.62
SMILES: CCc1c(Cl)c(C)c(CN)c(O)c1Cl.Cl
Diuretic activity [6]: 3.3
Diuretic activity [7]: 3.6
Diuretic activity [19]: 2.6
MAP [24]: 10 mmHg
